Reference: ChEMBL document CHEMBL1153726, “Synthesis and anticancer activity of sclerophytin-inspired hydroisobenzofurans” (Bioorg Med Chem Lett, 2009)

Test: Antitumor activity against human KB3 cells after 96 hrs by MTT assay
Assay type: functional, cell-based
Conditions: KB3, 96 h
Outline: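 Human KB-3 carcinoma cells exposed to increasing compound concentrations; viability read by MTT colorimetric assay after 96 h. Values are means of triplicate assays, expressed relative to untreated controls.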

Compound: C=C(C)[C@H]1CC=C(C)[C@@]2(O)[C@@H]1[C@H](c1ccccc1Br)O[C@@H]2C(=O)OCC
- IC50: 20 µM

Compound: C=C(C)[C@H]1CC=C(C)[C@@]2(O)[C@@H]1[C@H](c1ccccc1Br)O[C@@H]2C(=O)OCC1CCCC1
- IC50: > 100 µM

Compound: C=C(C)[C@H]1CC=C(C)[C@H]2[C@@H]1[C@H](c1ccccc1Br)O[C@@H]2C(=O)OCC
- IC50: > 100 µM

Compound: C=C(C)[C@H]1CC=C(C)[C@@]2(O)[C@@H]1[C@H](c1ccccc1Br)O[C@@H]2C(=O)OC
- IC50: 5 µM

Compound: C=C(C)[C@H]1CC=C(C)[C@@]2(O)[C@@H]1[C@H](c1ccccc1Br)O[C@@H]2C(=O)O
- IC50: > 100 µM
